Data: ChEMBL document CHEMBL5360637, “Ravidomycin Analogs from Streptomyces sp. Exhibit Altered Antimicrobial and Cytotoxic Selectivity” (J Nat Prod, 2023)
Values after ≈ are worked out from the molar mass of the structure shown.

Key:
[1] = system: Staphylococcus aureus; experiment: Antibacterial activity against Staphylococcus aureus Newman assessed as bacterial growth inhibition incubated for 24 hrs by microtiter plate reader analysis; format: functional
Outline: (§1)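 Broth microdilution in Mueller-Hinton broth (P. aeruginosa PAO1 is the mexAB-oprM strain). Overnight cultures were diluted 1:1000 and 200 μL was added to wells holding 2 μL of compound in DMSO. Plates were incubated 24 h at room temperature under room fluorescent light, then OD600 was read. MIC was taken as the lowest concentration keeping OD600 from rising above 0.1.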

[2] = system: Pseudomonas aeruginosa; experiment: Antibacterial activity against Pseudomonas aeruginosa PAO1 assessed as bacterial growth inhibition incubated for 24 hrs by microtiter plate reader analysis; format: functional; outline: as §1
[3] = system: HCC1806; experiment: Cytotoxicity against human HCC1806 cells assessed as reduction in cell viability incubated for 72 hrs by Cell-titer glo assay; format: functional, cell-based; settings: HCC1806, 72 h
Outline: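 HCC1806 cells were grown in DMEM with 10% FBS, penicillin/streptomycin and 1% GlutaMax, were mycoplasma-tested and kept ≤4 weeks. Cells were seeded at 2500 per well and treated after 24 h, with six wells per dose, against a 0.1% DMSO vehicle. CellTiter-Glo 2.0 luminescence was read at 72 h. IC50 came from a log(inhibitor) vs normalized response least-squares fit of % viability relative to DMSO.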

[4] = system: Candida albicans; experiment: Antifungal activity against Candida albicans SC5314 assessed as bacterial growth inhibition incubated for 24 hrs by microtiter plate reader analysis; format: functional
Outline: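 C. albicans was grown in RPMI 1640 with 165 mM MOPS, pH 7.0. Overnight culture was diluted 1:1000 and 200 μL was added to wells holding 2 μL of compound in DMSO. Plates were incubated 24 h at room temperature under room fluorescent light, then OD600 was read. MIC was the lowest concentration preventing OD600 from exceeding 0.1.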

MIC [1] [µg/mL]	MIC [2] [µg/mL]	MIC [4] [µg/mL]	Structure (SMILES)	IC50 [3] [nM]
0.012 (≈ 0.0218 µM)	25 (≈ 45.3 µM)	6.3 (≈ 11.4 µM)	C=Cc1cc(OC)c2c(c1)c(=O)oc1c2cc(OC)c2c(O)ccc([C@@H]3O[C@H](C)[C@H](O)[C@H](NC(=O)OC)[C@H]3O)c21	710
0.006 (≈ 0.0109 µM)	50 (≈ 91 µM)	13 (≈ 23.7 µM)	C=Cc1cc(OC)c2c(c1)c(=O)oc1c2cc(OC)c2c(O)ccc([C@@H]3O[C@H](C)[C@H](O)[C@H](N(C)C(C)=O)[C@H]3O)c21	1700
0.1 (≈ 0.209 µM)	50 (≈ 104 µM)	6.3 (≈ 13.2 µM)	C=Cc1cc(OC)c2c(c1)c(=O)oc1c2cc(OC)c2c(O)ccc([C@@H]3O[C@H](C)[C@H](O)C[C@H]3O)c21	> 10000
1.6 (≈ 3.14 µM)	> 100	100 (≈ 196 µM)	COc1cc2c(oc(=O)c3cc(C)cc(OC)c32)c2c([C@@H]3O[C@H](C)[C@H](O)[C@H](N(C)C)[C@H]3O)ccc(O)c12	3600
0.006 (≈ 0.0115 µM)	3.1 (≈ 5.94 µM)	0.78 (≈ 1.5 µM)	C=Cc1cc(OC)c2c(c1)c(=O)oc1c2cc(OC)c2c(O)ccc([C@@H]3O[C@H](C)[C@H](O)[C@H](N(C)C)[C@H]3O)c21	81
0.003 (≈ 0.00559 µM)	50 (≈ 93.2 µM)	6.3 (≈ 11.7 µM)	C=Cc1cc(OC)c2c(c1)c(=O)oc1c2cc(OC)c2c(O)ccc([C@@H]3O[C@H](C)[C@H](OC(C)=O)[C@H](O)[C@H]3O)c21	5100
0.1 (≈ 0.187 µM)	> 13	13 (≈ 24.3 µM)	C=Cc1cc(OC)c2c(c1)c(=O)oc1c2cc(OC)c2c(O)ccc([C@@H]3O[C@H](C)[C@H](O)[C@H](NC(C)=O)[C@H]3O)c21	> 10000
0.049 (≈ 0.0913 µM)	> 100	> 25	C=Cc1cc(OC)c2c(c1)c(=O)oc1c2cc(OC)c2c(O)ccc([C@@H]3O[C@H](C)[C@H](O)[C@H](O)[C@H]3OC(C)=O)c21	870
0.003 (≈ 0.0053 µM)	50 (≈ 88.4 µM)	6.3 (≈ 11.1 µM)	C=Cc1cc(OC)c2c(c1)c(=O)oc1c2cc(OC)c2c(O)ccc([C@@H]3O[C@H](C)[C@H](O)[C@H](N(C)C(=O)OC)[C@H]3O)c21	550
0.39 (≈ 0.768 µM)	> 13	13 (≈ 25.6 µM)	C=Cc1cc(O)c2c(c1)c(=O)oc1c2cc(OC)c2c(O)ccc([C@@H]3O[C@H](C)[C@H](O)[C@H](N(C)C)[C@H]3O)c21	> 10000
0.049 (≈ 0.0965 µM)	6.3 (≈ 12.4 µM)	0.78 (≈ 1.54 µM)	C=Cc1cc(OC)c2c(c1)c(=O)oc1c2cc(OC)c2c(O)ccc([C@@H]3O[C@H](C)[C@H](O)[C@H](NC)[C@H]3O)c21	53
0.78 (≈ 1.49 µM)	> 100	25 (≈ 47.7 µM)	CCc1cc(OC)c2c(c1)c(=O)oc1c2cc(OC)c2c(O)ccc([C@@H]3O[C@H](C)[C@H](O)[C@H](N(C)C)[C@H]3O)c21	> 10000
13 (≈ 24.1 µM)	> 13	> 13	COc1cc2c(oc(=O)c3cc([C@H](C)O)cc(OC)c32)c2c([C@@H]3O[C@H](C)[C@H](O)[C@H](N(C)C)[C@H]3O)ccc(O)c12	> 10000
0.006 (≈ 0.0112 µM)	> 100	6.3 (≈ 11.7 µM)	C=Cc1cc(OC)c2c(c1)c(=O)oc1c2cc(OC)c2c(O)ccc([C@@H]3O[C@H](C)[C@H](O)[C@H](OC(C)=O)[C@H]3O)c21	370

Structure (SMILES)	MIC [1] [µg/mL]	MIC [2] [µg/mL]	MIC [4] [µg/mL]	IC50 [3] [nM]
C=Cc1cc(OC)c2c(c1)c(=O)oc1c2cc(OC)c2c(O)ccc([C@@H]3O[C@H](C)[C@H](O)[C@H](O)[C@H]3O)c21	0.006 (≈ 0.0121 µM)	3.1 (≈ 6.27 µM)	13 (≈ 26.3 µM)	3600
C=Cc1cc(OC)c2c(c1)c(=O)oc1c2cc(OC)c2c(O)ccc([C@@H]3O[C@H](C)[C@H](OC(C)=O)[C@H](N(C)C)[C@H]3O)c21	0.39 (≈ 0.692 µM)	13 (≈ 23.1 µM)	0.39 (≈ 0.692 µM)	42
